Test results taken from ChEMBL document CHEMBL1136759, “Synthesis and antiviral activity of novel erythrofuranosyl imidazo[1,2-a]pyridine C-nucleosides constructed via palladium coupling of iodoimidazo[1,2-a]pyridines and dihydrofuran” (J Med Chem, 2003).

Columns and labels:
[1] = Visual cytotoxicity was scored on HFF cells at time of HCMV plaque enumeration; >100 indicates IC50 greater than the noted (highest) concentration tested.; format: functional, cell-based; conditions: Homo sapiens
Procedure, shortened: (§1)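 Stationary HFF cells, not affected by virus, inspected microscopically for cytotoxicity at the time of plaque counting in the 7-day, 37 °C HCMV plaque assay. Drug was in growth medium. IC50 estimated from regression of % inhibition against log concentration.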

Human betaherpesvirus 5 [2] = assay: Antiviral activity against HCMV using plaque reduction assay; >100 indicates IC50 greater than the noted(highest) concentration tested.; format: functional, organism-based
Procedure, shortened: (§2)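 HFF cells in 24-well dishes infected with about 100 pfu HCMV (Towne strain) per cm2 cell sheet. After adsorption, drug in growth medium added to duplicate wells at four to eight concentrations. Incubated 7 days at 37 °C, then fixed and stained with crystal violet, and plaques counted microscopically. IC50 from linear regression of % plaque reduction versus log concentration. Means of 2–5 experiments.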

Human alphaherpesvirus 1 [3] = assay: Antiviral activity against HSV-1 using ELISA assay; >100 indicates IC50 greater than the noted (highest) concentration tested.; format: functional, organism-based
Procedure, shortened: (§3)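 BSC-1 cells seeded at 10000 per well in MEM(E) with 10% calf serum and incubated overnight. Drug added in quadruplicate with HSV-1 (KOS) at 100 pfu/well, then 3 days at 37 °C. Detection used HRP-conjugated rabbit anti-HSV-1 antibody with TMB substrate, read at 450 and 570 nm. IC50 from regression of % absorbance reduction versus log concentration.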

KB [4] = assay: Inhibition of KB cell growth was determined; >100 indicates IC50 greater than the noted(highest) concentration tested.; format: functional, cell-based; conditions: Homo sapiens
Procedure, shortened: (§4)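 KB cells seeded at 3000-5000 per well and incubated overnight. Compound added in quadruplicate at six to eight concentrations, then 48 h at 37 °C in CO2, covering about two population doublings. Cells fixed in 95% ethanol, stained with 0.1% crystal violet, dye eluted with acidified ethanol, read at 570 nm. IC50 by linear regression against log concentration.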

KB [5] = assay: Inhibition of KB cell growth was determined; format: functional, cell-based; conditions: Homo sapiens; procedure, shortened: as §4
[6] = Visual cytotoxicity was scored on HFF cells at time of HCMV plaque enumeration; format: functional, cell-based; conditions: Homo sapiens; procedure, shortened: as §1
Human betaherpesvirus 5 [7] = assay: Antiviral activity against HCMV using plaque reduction assay; format: functional, organism-based; procedure, shortened: as §2
Human alphaherpesvirus 1 [8] = assay: Antiviral activity against HSV-1 using ELISA assay; format: functional, organism-based; procedure, shortened: as §3
[9] = Visual cytotoxicity was scored on HFF cells at time of HCMV plaque enumeration; >100 indicates IC50 greater than the noted(highest) concentration tested.; format: functional, cell-based; conditions: Homo sapiens; procedure, shortened: as §1
Human betaherpesvirus 5 [10] = assay: Antiviral activity against HCMV using plaque reduction assay; >100 indicates IC50 greater than the noted (highest) concentration tested.; format: functional, organism-based; procedure, shortened: as §2

`O[C@@H]1[C@H](O)CO[C@@H]1c1c(Cl)nc2ccc(Cl)cn12` gave an IC50 [1] of over 100 µM, an IC50 (Human betaherpesvirus 5 [2]) of over 100 µM and an IC50 (Human alphaherpesvirus 1 [3]) of over 100 µM. For the same compound, the IC50 (KB [4]) was over 100 µM.

`O[C@@H]1[C@H](O)CO[C@@H]1c1c(Cl)nc2cc(Cl)c(Cl)cn12` (stereo in doubt; 20) showed an IC50 (KB [5]) of 68 µM, an IC50 [6] of 100 µM and an IC50 (Human betaherpesvirus 5 [7]) of 2.9 µM. It also gave an IC50 (Human alphaherpesvirus 1 [8]; Human alphaherpesvirus 1) of 14 µM.

For `O[C@@H]1COC(c2c(Cl)nc3ccc(Cl)cn23)[C@@H]1O` (single isomer, unassigned), the IC50 [9] was over 100 µM, the IC50 (Human betaherpesvirus 5 [2]) was over 100 µM and the IC50 (Human alphaherpesvirus 1 [3]) was over 100 µM. It also gave an IC50 (KB [4]) of over 100 µM.

`O[C@@H]1[C@H](O)CO[C@@H]1c1c(Cl)nc2cc(Cl)c(Cl)cn12` (stereo in doubt; 15a) showed an IC50 [1] of over 100 µM, an IC50 (KB [4]) of over 100 µM and an IC50 (Human betaherpesvirus 5 [7]) of 8 µM. The IC50 (Human alphaherpesvirus 1 [8]) was 24 µM.

`O[C@@H]1C(c2c(Cl)nc3cc(Cl)c(Cl)cn23)OC[C@@H]1O` (some centres not stated) showed an IC50 [1] of over 100 µM, an IC50 (Human alphaherpesvirus 1 [3]) of over 100 µM and an IC50 (KB [4]) of over 100 µM. It also gave an IC50 (Human betaherpesvirus 5 [10]) of over 100 µM.

For `O[C@@H]1[C@H](O)CO[C@@H]1c1c(Cl)nc2cc(Cl)c(Cl)cn12`, the IC50 (Human betaherpesvirus 5 [2]) was over 100 µM and the IC50 (Human alphaherpesvirus 1 [3]) was over 100 µM.
